Results published in ChEMBL document CHEMBL1949627, “Novel triacsin C analogs as potential antivirals against rotavirus infections” (Eur J Med Chem, 2012).
Calls of active or inactive are those of the source. No cut-off for these calls is given here.

Tests used:
Rotavirus [1] = test: Antiviral activity against Rotavirus SA11 in MA104 cells assessed as inhibition of viral replication after 24 hrs by immunofluorescent assay and Western blotting analysis; assay type: functional; details: SA11, MA104, 24 h, read-out: ED50 (the source's name)
Outline: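 Confluent MA104 monolayers infected 1 hr, PBS-washed, then given MEM with compound or DMSO (0.1%) plus trypsin 1 μg/ml. VP6 tracked by IFA (methanol fixation, anti-VP6 mAb, FITC secondary) or Western blot (β-actin control). ED50 derived from TCID50 titers at 24 hr post infection, MOI 0.05, by Litchfield–Wilcoxon.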

[2] = Cytotoxicity against monkey MA104 cells after 24 hrs; assay type: cell-based, Macaca mulatta; details: rhesus monkey, read-out: TD50
Outline: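 Confluent MA104 cells exposed to a range of compound concentrations for 24 hrs; cytotoxicity read with a non-radioactive cytotoxicity (CytoTox 96) kit; TD50 derived by the Litchfield–Wilcoxon method.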

Rotavirus [3] = test: Antiviral activity against Rotavirus Wa in MA104 cells assessed as inhibition of viral replication after 24 hrs by immunofluorescent assay and Western blotting analysis; assay type: functional, organism-based
MA104 = test: Inhibition of lipogenesis in monkey MA104 cells infected with Rotavirus SA11 assessed as inhibition of increase in lipid droplets at 1 uM after 10 hrs by NBD-cholesterol based fluorescence analysis; assay type: functional, cell-based; details: Macaca mulatta
Outline: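 Confluent MA104 cells, mock- or SA11-infected at MOI 10, incubated with compound or 0.1% DMSO in medium with NBD-cholesterol 1 μg/ml and trypsin 1 μg/ml. Fixed at 10 hr post infection in 4% formaldehyde for 10 min, PBS-washed twice; lipid-droplet fluorescence viewed by fluorescence microscopy.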

Huh-7 = test: Inhibition of lipogenesis in human HuH7 cells assessed as inhibition of increase in lipid droplets at 1 uM after 72 hrs by NBD-cholesterol based fluorescence analysis; assay type: functional, cell-based
Outline: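 Confluent uninfected Huh-7 cells, in which lipid droplets form spontaneously, treated with compound or 0.1% DMSO for 72 hrs. Medium then replaced with NBD-cholesterol (1 μg/ml) for a further 12 hrs. Cells fixed in 4% formaldehyde for 10 min, PBS-washed, and lipid-droplet fluorescence examined by fluorescence microscopy.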

[4] = Therapeutic index, ratio of TD50 for monkey MA104 cells to ED50 for Rotavirus SA11; assay type: cell-based; details: read-out: Ratio TD50/ED50
Outline: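 TD50: confluent MA104 cells exposed to graded compound concentrations for 24 hrs, cytotoxicity read with CytoTox 96 non-radioactive kit, Litchfield–Wilcoxon fit. ED50: SA11-infected MA104 (MOI 0.05) treated with compound plus trypsin 1 μg/ml, TCID50 titers at 24 hr, Litchfield–Wilcoxon. Index is TD50 divided by ED50.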

Rotavirus [5] = test: Virucidal activity against Rotavirus SA11 in MA104 cells assessed as reduction in viral titer at 100 uM pretreated for 2 hrs prior infection measured after 12 hrs postinfection by immunofluorescent assay; assay type: functional, organism-based
Rotavirus [6] = test: Virucidal activity against Rotavirus SA11 in MA104 cells assessed as reduction in viral titer at 100 uM pretreated for 2 hrs prior infection measured after 12 hrs postinfection by Western blotting analysis; assay type: functional, organism-based

SMILES | EC50 (Rotavirus [1]) | CC50 at 24 h [2] | inhibition (Rotavirus [3]) | inhibition (MA104) | inhibition (Huh-7) | selectivity ratio [4] | inhibition (Rotavirus [5]) | inhibition (Rotavirus [6])
C=C1C(=O)O[C@H](CCCCCCCC)[C@H]1C(=O)O | 21.2 µM | 28.5 µM |  |  |  |  |  | 
CCC/C=C/C/C=C/C=C/C=N/N1CCCS1(=O)=O | 2.2 µM | 86.4 µM | Active | Active | Dose-dependent effect |  |  | 
CCCCCCCCCCCCCCCCNc1ccc(C(=O)O)cc1 [CETABEN] | 11.3 µM | 75.5 µM |  |  |  |  |  | 
CCCCCCCCCCC(C)(C)C(=O)Nc1c(OC)cc(OC)cc1OC [CL-976] | 4.3 µM | 8.5 µM |  |  |  |  |  | 
Cc1c(C)c2c(c(C)c1O)CCC(C)(COc1ccc(CC3SC(=O)NC3=O)cc1)O2 (stereo unspecified) [TROGLITAZONE] | 5.8 µM | 18.5 µM |  |  |  |  |  | 
CCC/C=C/C/C=C/C=C/C=N/NS(=O)(=O)C(C)C | 9.8 µM | 90.2 µM | Active |  |  |  |  | 
C/C=C/C/C=C/CCC(=O)[C@H]1O[C@H]1C(N)=O [CERULENIN] | 28.5 µM | 56.7 µM |  |  |  |  |  | 
C=C(C)[C@@H]1CC[C@]2(C(=O)O)CC[C@]3(C)[C@H](CC[C@@H]4[C@@]5(C)CC[C@H](O)C(C)(C)[C@@H]5CC[C@]43C)[C@@H]12 [BETULINIC ACID] | 22.5 µM | 27.8 µM |  |  |  |  |  | 
CCC/C=C/C/C=C/C=C/C=N/NS(=O)(=O)CCl | 8.7 µM | 74 µM | Active |  |  |  |  | 
O=C(Nc1ccccc1)Nc1ccc(-c2ccc(C(=O)[C@@H]3CCC[C@H]3C(=O)O)cc2)cc1 | 23.2 µM | 85.4 µM |  |  |  |  |  | 
CCC/C=C/C/C=C/C=C/C=C/C#N | 21.3 µM | 78.8 µM | Active |  |  |  |  | 
CCC/C=C/C/C=C/C=C/C=N/NN=O [TRIACSIN C] | 0.2 µM | 49.6 µM |  | Active | Dose-dependent effect | 248 | inactive | inactive
CCC/C=C/C/C=C/C=C/C=N/NS(=O)(=O)CCCCl | 11.5 µM | 86.3 µM | Active |  |  |  |  | 
CCC/C=C/C/C=C/C=C/CNc1ccc(C(=O)O)cc1 | 0.1 µM | 28.5 µM | Active | Active | Dose-dependent effect | 285 | inactive | inactive
